Values joined by “and” are separate entries in the source; they are usually repeats but may differ in a detail not shown here. Equal entries are not always repeated.
Legend:
Calf thymus DNA = experiment: DNA binding affinity at low ionic strength as change in midpoint; format: nucleic-acid assay; details: Bos taurus
Rattus norvegicus [1] = organism: Rattus norvegicus; experiment: Ability to reduce the severity of PCP in histologic score (represents scattered cysts,25-50% lung involved with small intense areas of infection); format: functional
In short: (§1)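 Male Sprague-Dawley rats (150–200 g, barrier raised) were given corticosteroids to induce PCP. From week 6, groups of eight or more received the compound by single daily iv injection in 0.4 mL saline for 14 days, generally at 10 mg/kg. Rats were killed at the end of week 8. GMS-stained lung sections were scored from 0.5 to 4 (4 = >50% involvement), with saline and pentamidine control groups.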

Rattus norvegicus [2] = organism: Rattus norvegicus; experiment: Ability to reduce the severity of PCP in histologic score (represents >50% lung involved with many intense areas of focal infection); format: functional; in short: as §1
Pneumocystis carinii [3] = experiment: (§2) Ability to reduce the severity of PCP in immunosuppressed rats after (iv) administration of 10 mg/kg/day; format: functional; in short: as §1
Serine protease 1 [4] = molecular target: T1, Serine protease 1 (Homo sapiens, UniProt P07477); experiment: Inhibition of trypsin by amidase assay.
T1 sequence (P07477 whole entry): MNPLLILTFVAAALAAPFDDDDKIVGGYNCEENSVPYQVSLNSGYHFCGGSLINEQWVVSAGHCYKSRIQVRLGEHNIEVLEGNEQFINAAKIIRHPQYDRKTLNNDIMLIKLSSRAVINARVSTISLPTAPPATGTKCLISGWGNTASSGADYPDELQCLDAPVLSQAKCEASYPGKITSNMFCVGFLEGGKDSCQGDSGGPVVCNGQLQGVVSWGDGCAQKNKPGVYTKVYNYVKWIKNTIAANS

Pneumocystis carinii [5] = experiment: as §2; format: functional; in short: as §1; remark: listed apart in the source
[6] = Cytotoxicity in […], spleen and kidneys for pathologic changes by light microscopy.+ = animals survived without observable distress; format: tissue-based; details: rat
In short: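 In corticosteroid-immunosuppressed rats given 14 daily iv doses for PCP, liver, spleen and kidneys were examined for pathology by light microscopy, and health was recorded daily. Toxicity was graded at 10 mg/kg or the highest dose tested on a scale from 0 (no local, clinical or histologic toxicity) to 4+ (≥50% of animals died).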

Rattus norvegicus [7] = experiment: as §2; format: functional; in short: as §1
[8] = Cytotoxicity in […], spleen and kidneys for pathologic changes by light microscopy.++ = most animals survived, with severe distress and marked local toxicity and some systemic toxicity and histopathologic abnormalities; format: tissue-based; details: rat
In short: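 Male Sprague-Dawley rats (150–200 g), corticosteroid-immunosuppressed to induce PCP; from week 6, single daily iv injection for 14 days, usually 10 mg/kg in 0.4 mL saline (lower if insoluble or toxic); killed end of week 8. Liver, spleen, kidneys examined by light microscopy; daily health observation; toxicity graded 0 to 4+ at 10 mg/kg or highest dose tested.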

Pneumocystis carinii [9] = experiment: Ability to reduce the severity of PCP in immunosuppressed rats after (i.v.) administration of 10 mg/kg/day; format: functional; details: route intravenous; in short: as §1
Rattus norvegicus [10] = experiment: Ability to reduce the severity of PCP in immunosuppressed rats after(iv) administration of 10 mg/kg/day; format: functional; details: in the assay text read “1.25 mg/kg/day” for “10 mg/kg/day”; in short: as §1
Serine protease 1 [11] = molecular target: T1, Serine protease 1; experiment: Inhibition of trypsin by amidase assay
Rattus norvegicus [12] = experiment: Ability to reduce the severity of PCP in immunosuppressed rats after (iv)administration; not tested in animals, Insoluble; format: functional, organism-based

| ΔTm (Calf thymus DNA) [°C] | Ki (Serine protease 1 [4]) [µM] | SMILES | No. of animals (Pneumocystis carinii [3]) | No. of animals (Pneumocystis carinii [5]) | Toxicity [6] | further results |
| --- | --- | --- | --- | --- | --- | --- |
| 11 | 10.3 | Cl.N=C(N)c1ccc(NCCCNc2ccc(C(=N)N)cc2N)c(N)c1 | 4 | 1 | animals survived without observable distress |  |
| 5.4 | 7.3 | N=C(N)c1ccc(OCCOc2ccc(C(=N)N)cc2)cc1 |  |  |  |  |
| 14.7 | 3.3 | Cl.Cl.N=C(N)c1ccc(OCCCOc2ccc(C(=N)N)cc2)cc1 | 4 | 3 | animals survived without observable distress |  |
| 9.6 | 9.1 | Cl.N=C(N)c1ccc(OCCCCOc2ccc(C(=N)N)cc2N)c(N)c1 | 5 | 2 |  | No. of animals (Rattus norvegicus [7]): 1; No. of animals (Rattus norvegicus [1]): 0; No. of animals (Rattus norvegicus [2]): 0 |
| 8.1 | 1.8 | Cl.Cl.N=C(N)c1cccc(OCCCCOc2cccc(C(=N)N)c2)c1 | 1 | 2 |  |  |
| 7.6 | 1.1 | Cl.Cl.N=C(N)c1cccc(OCCCOc2cccc(C(=N)N)c2)c1 | 1 | 2 |  |  |
| 16.3 | 1.3 | COc1cc(C(=N)N)ccc1OCCCOc1ccc(C(=N)N)cc1OC.Cl.Cl | 1 | 7 |  | No. of animals (Pneumocystis carinii [9]): 0 |
| 10.5 | 11.1 | Cl.N=C(N)c1ccc(NCCCCNc2ccc(C(=N)N)cc2N)c(N)c1 | 4 | 0 | animals survived without observable distress |  |
|  |  | Cl.N=C(N)c1ccc(OCCCCCCOc2ccc(C(=N)N)cc2[N+](=O)[O-])c([N+](=O)[O-])c1 |  |  |  | No. of animals (Rattus norvegicus [10]): 1 |
| 8.8 |  | Cl.N=C(N)c1ccc(OCCOc2ccc(C(=N)N)cc2N)c(N)c1 | 4 |  |  | No. of animals (Rattus norvegicus [1]): 0; No. of animals (Rattus norvegicus [2]): 0; Ki (Serine protease 1 [11]): 5 µM |
| 8.3 | 5.3 | Cl.N=C(N)c1ccc(NCCCCCCNc2ccc(C(=N)N)cc2N)c(N)c1 | 1 | 3 | animals survived without observable distress |  |
|  |  | N=C(N)c1ccc(OCCCCCOc2ccc(C(=N)N)cc2Br)c(Br)c1 |  |  |  | No. of animals (Rattus norvegicus [12]): Insoluble |
| 6.8 | 3.8 | Cl.Cl.N=C(N)c1cccc(OCCCCCOc2cccc(C(=N)N)c2)c1 | 3 | 4 | animals survived without observable distress |  |
| 7.3 | 4 | Cl.Cl.N=C(N)c1cccc(OCCCCCCOc2cccc(C(=N)N)c2)c1 | 4 | 1 | animals survived without observable distress |  |
| 10.2 |  | COc1cc(C(=N)N)ccc1OCCCCOc1ccc(C(=N)N)cc1OC.Cl.Cl | 4 | 3 |  |  |
| 10.5 | > 2000 | Cl.c1cc(C2=NCCN2)ccc1OCCCCCOc1ccc(C2=NCCN2)cc1 | 3 |  |  | No. of animals (Rattus norvegicus [1]): 0; No. of animals (Rattus norvegicus [2]): 0 |
| 10.5 |  | Cl.Cl.N=C(N)c1ccc(OCCCCCOc2ccc(C(=N)N)cc2Cl)c(Cl)c1 | 0 | 0 |  |  |
| 13.6 | 5.8 | Cl.Cl.N=C(N)c1ccc(OCCCOc2ccc(C(=N)N)cc2N)c(N)c1 | 4 | 2 |  | No. of animals (Rattus norvegicus [7]): 1; No. of animals (Rattus norvegicus [1]): 0; No. of animals (Rattus norvegicus [2]): 0 |
| 9.1 | 12.7 | Cl.N=C(N)c1ccc(NCCNc2ccc(C(=N)N)cc2N)c(N)c1 | 0 | 0 | animals survived without observable distress |  |
| 11 | 4.8 | Cl.N=C(N)c1ccc(NCCCCCNc2ccc(C(=N)N)cc2N)c(N)c1 | 2 | 3 | animals survived without observable distress |  |
| 8.9 |  | Cl.Cl.N=C(N)c1ccc(OCCCCOc2ccc(C(=N)N)cc2Cl)c(Cl)c1 | 1 |  |  | No. of animals (Rattus norvegicus [7]; in the assay text read “1.25 mg/kg/day” for “10 mg/kg/day”): 0; No. of animals (Pneumocystis carinii [9]): 2 and 3 |
| 10.8 | 1.8 | Cl.N=C(N)c1ccc(OCCCCCOc2ccc(C(=N)N)cc2N)c(N)c1 | 5 |  | animals survived without observable distress | No. of animals (Rattus norvegicus [1]): 1; No. of animals (Rattus norvegicus [2]): 0 |
| 11.6 | 1.1 | Cl.N=C(N)c1ccc(NCCCNc2ccc(C(=N)N)cc2)cc1 | 1 | 5 and 2 | animals survived without observable distress | No. of animals (Rattus norvegicus [1]): 0; No. of animals (Rattus norvegicus [2]): 0 |
| 10.7 | 2.3 | Cl.N=C(N)c1ccc(OCCCCCOc2ccc(C(=N)N)cc2)cc1 [PENTAMIDINE HYDROCHLORIDE] | 28 | 21 |  |  |

| SMILES | ΔTm (Calf thymus DNA) [°C] | Ki (Serine protease 1 [4]) [µM] | No. of animals (Pneumocystis carinii [3]) | No. of animals (Pneumocystis carinii [5]) | Toxicity [6] | further results |
| --- | --- | --- | --- | --- | --- | --- |
| Cl.N=C(N)c1ccc(OCCCCCCOc2ccc(C(=N)N)cc2N)c(N)c1 | 9.5 | 293 | 1 |  |  | No. of animals (Rattus norvegicus [1]): 3; No. of animals (Rattus norvegicus [2]): 0 |
| COc1cc(C(=N)N)ccc1OCCCCCOc1ccc(C(=N)N)cc1OC.Cl.Cl | 12 | 1.3 | 4 | 2 |  |  |
| Cl.Cl.N=C(N)c1ccc(OCCCCCOc2ccc(C(=N)N)cc2[N+](=O)[O-])c([N+](=O)[O-])c1 | 9.7 | 1 | 2 | 0 |  |  |
| Cl.Cl.N=C(N)c1ccc(OCCCCOc2ccc(C(=N)N)cc2[N+](=O)[O-])c([N+](=O)[O-])c1 | 8.5 | 5.4 | 0 | 0 |  |  |
| Cl.N=C(N)c1ccc(NCCCCCNc2ccc(C(=N)N)cc2)cc1 | 11.3 | 1.4 | 2 |  |  |  |
| Cl.N=C(N)c1ccc(NCCCNc2ccc(C(=N)N)cc2[N+](=O)[O-])c([N+](=O)[O-])c1 | 12.8 | 4.3 | 0 |  |  | No. of animals (Rattus norvegicus [7]): 0; Toxicity [8]: most animals survived, with severe distress and marked local toxicity and some systemic toxicity and histopathologic abnormalities |
| Cl.Cl.N=C(N)c1ccc(OCCCCCCOc2ccc(C(=N)N)cc2)cc1 | 9.1 | 2.7 | 3 | 3 |  |  |
| Cl.N=C(N)c1ccc(NCCCCCNc2ccc(C(=N)N)cc2[N+](=O)[O-])c([N+](=O)[O-])c1 | 12.7 | 8 | 3 |  |  | No. of animals (Pneumocystis carinii [9]): 2 and 1 |
| Cl.Cl.N=C(N)c1ccc(OCCCCOc2ccc(C(=N)N)cc2)cc1 | 8.3 | 1.5 | 0 | 8 | Non-toxic | No. of animals (Pneumocystis carinii [9]): 0 |
| Cl.N=C(N)c1ccc(NCCCCNc2ccc(C(=N)N)cc2)cc1 | 10.3 | 1.6 | 1 |  |  |  |

Source: ChEMBL document CHEMBL1124749, “Analogues of 1,5-bis(4-amidinophenoxy)pentane (pentamidine) in the treatment of experimental Pneumocystis carinii pneumonia” (J Med Chem, 1990)
